From ChEMBL document CHEMBL3758175, “Bis-isatin hydrazones with novel linkers: Synthesis and biological evaluation as cytotoxic agents” (Eur J Med Chem, 2016) come the findings set out here.

pIC50: −log10 of the molar value. Where only a bound is given, the exact number is not on record here.

In assay [1] the test system is MCF7. The assay is described as follows: Cytotoxicity against human MCF7 cells assessed as cell viability after 24 hrs by crystal violet staining assay. The format is functional, cell-based. Particulars: MCF7, 24 h.
In assay [2] the test system is HepG2. The assay is described as follows: Cytotoxicity against human HepG2 cells assessed as cell viability after 24 hrs by crystal violet staining assay. The assay is classed as functional, cell-based. The conditions noted are these: HepG2, 24 h. An outline of the steps:
(§1)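 Cells were kept as monolayers in RPMI-1640 with 10% heat-inactivated FCS and 50 µg/ml gentamycin at 37 °C under 5% CO2. They were seeded at 3,000 cells/well and, 24 h later, washed with PBS (pH 7.2). Ten dilutions in fresh medium were added for 24 h at 37 °C, with a 1% DMSO vehicle control. Survivors were stained with crystal violet, lysed with 33% acetic acid and read at 490 nm against untreated cells. IC50 was taken from graphic plots; mean of at least three experiments.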

The nature of assay [3]: Cytotoxicity against human HCT116 cells assessed as cell viability after 24 hrs by crystal violet staining assay. The format is functional, cell-based. Particulars: HCT-116, 24 h. The method in brief: as §1
Assay [4] deals with HepG2. The assay is described as follows: Cytotoxicity against human HepG2 cells assessed as growth inhibition after 72 hrs by Sulforhodamine B colorimetric assay. The format is functional, cell-based. Particulars: HepG2, 72 h. A general note: Sulforhodamine B stains cellular protein and so reports cell mass.
The subject of assay [5] is L1210. The assay is described as follows: Cytotoxicity against mouse L1210 cells assessed as cell growth inhibition by MTT assay. The format is functional, cell-based.
Assay [6] is described as follows: Cytotoxicity against human KB3-1 cells assessed as cell survival after 72 hrs by MTT assay. The assay is classed as functional, cell-based. The conditions noted are these: KB 3-1, 72 h. (Tetrazolium dyes change colour on reduction, which living cells bring about.)
A short description of assay [7]: Cytotoxicity against human KBV1 cells assessed as cell survival after 72 hrs by MTT assay. The assay is classed as functional, cell-based. The conditions noted are these: KB-V1, 72 h.
For assay [8], the system named is MCF7. The assay is described as follows: Cell cycle arrest in human MCF7 cells assessed as accumulation at G2/M phase at IC50 after 24 hrs by flow cytometric analysis relative to control. The format is functional.
Assay [9] has as its system MCF7. The assay is described as follows: Cell cycle arrest in human MCF7 cells assessed as decrease in cell level at G0/G1 phase at IC50 after 24 hrs by flow cytometric analysis relative to control. Also on record: scale not given: the % may be the effect or the level left. The assay is classed as functional. In general terms: Flow cytometry measures light scatter and fluorescence of single cells or particles in a stream.

For assay [10], the system named is MCF7. The assay is described as follows: Induction of apoptosis in human MCF7 cells at IC50 after 24 hrs by annexin V-FITC/propidium iodide staining based flow cytometry relative to control. The assay is classed as functional.
For assay [11], the system named is MCF7. The assay is described as follows: Induction of apoptosis in human MCF7 cells assessed as early apoptotic cells at IC50 after 24 hrs by annexin V-FITC/propidium iodide staining based flow cytometry (reference value: 3.70%). The assay is classed as functional.
Assay [12] has as its system MCF7. The assay is described as follows: Induction of apoptosis in human MCF7 cells assessed as late apoptotic cells at IC50 after 24 hrs by annexin V-FITC/propidium iodide staining based flow cytometry relative to control. The format is functional.
The subject of assay [13] is MCF7. The assay is described as follows: Induction of apoptosis in human MCF7 cells assessed as necrotic cells at IC50 after 24 hrs by annexin V-FITC/propidium iodide staining based flow cytometry relative to control. The format is functional.
The subject of assay [14] is MCF7. The assay is described as follows: Cell cycle arrest in human MCF7 cells assessed as accumulation at pre-G phase at IC50 after 24 hrs by flow cytometric analysis relative to control. The format is functional.
For assay [15], the system named is MCF7. The assay is described as follows: Induction of apoptosis in human MCF7 cells assessed as viable cells at IC50 after 24 hrs by annexin V-FITC/propidium iodide staining based flow cytometry (reference value: 96.3%). The format is functional.
Assay [16] concerns MCF7. The assay is described as follows: Cytotoxicity against human MCF7 cells assessed as growth inhibition after 72 hrs by Sulforhodamine B colorimetric assay. The assay is classed as functional, cell-based. Particulars: MCF7, 72 h.
The target of assay [17] is Cyclin-dependent kinase 2/cyclin E1 (Homo sapiens, UniProt P24941). The assay is described as follows: Inhibition of GST-tagged recombinant human CDK2/cyclin E expressed in insect SF-9 cells after 10 mins by scintillation counting analysis in presence of [gamma-33P]-ATP. Also on record: species or system Sf9.

A word on the pIC50: it is −log10 of the IC50, conventionally taken in molar units. For `COc1ccc2c(c1)/C(=N/NC(=O)c1cncc(C(=O)N/N=C3\C(=O)Nc4ccc(OC)cc43)c1)C(=O)N2`, the pIC50 in assay [1] was 4.18; in assay [2], 4.44; in assay [3], 4.34.
For `O=C1Nc2ccc(F)cc2/C1=N/Nc1nc(-c2ccccc2)nc2ccccc12`, the pIC50 in assay [4] was 6.00.
On to `Cc1ccc2c(c1)/C(=N/NC(=O)N/N=C1\C(=O)Nc3ccc(C)cc31)C(=O)N2`, for which the pIC50 in [5] was 4.80.
In the case of `Cc1ccc2c(c1)/C(=N/NC(=O)C(=O)N/N=C1\C(=O)Nc3ccc(C)cc31)C(=O)N2`, the negative logarithm of the IC50 (pIC50) was 4.25 in assay [1], less than 4.00 in assay [2] and less than 4.00 in [3].
In the case of `O=C1Nc2ccc([N+](=O)[O-])cc2/C1=N/NC(=O)c1cncc(C(=O)N/N=C2\C(=O)Nc3ccc([N+](=O)[O-])cc32)c1`, the pIC50 in assay [1] was 4.05; in assay [2], 4.12; in assay [3] it was less than 4.00.
As for `COc1ccc2c(c1)/C(=N/NC(=O)c1[nH]c(C)c(C(=O)N/N=C3\C(=O)Nc4ccc(OC)cc43)c1C)C(=O)N2`, the negative-log IC50 (pIC50) in [1] is 4.10; in [2], 4.08; in assay [3] it was less than 4.00.
With `O=C1Nc2ccc(Cl)cc2/C1=N/N=C1\C(=O)N(c2ccccc2)c2ccccc21`, the figures for the pIC50 in [6] and in [7] were 5.17 and 5.22, respectively.
For the compound `Cc1[nH]c(C(=O)N/N=C2\C(=O)Nc3ccc([N+](=O)[O-])cc32)c(C)c1C(=O)N/N=C1\C(=O)Nc2ccc([N+](=O)[O-])cc21`, the negative logarithm of the IC50 (pIC50) in [1] is less than 4.00; in assay [2] it was 4.06; in [3], less than 4.00.
As for `Cc1c(C(=O)N/N=C2\C(=O)Nc3ccccc32)c(C)n(C)c1C(=O)N/N=C1\C(=O)Nc2ccccc21`, the negative logarithm of the IC50 (pIC50) in assay [1], in assay [2] and in assay [3] was less than 4.00 throughout.
With `Cc1[nH]c(C(=O)N/N=C2\C(=O)Nc3ccccc32)c(C)c1C(=O)N/N=C1\C(=O)Nc2ccccc21`, the pIC50 in assay [1] is 4.16; in assay [2], 4.52; in assay [3], 4.12.
In the case of `Cc1ccc2c(c1)/C(=N/NC(=O)c1[nH]c(C)c(C(=O)N/N=C3\C(=O)Nc4ccc(C)cc43)c1C)C(=O)N2`, the figures for the pIC50 in assay [1], in assay [2] and in assay [3] were 4.34, less than 4.00 and 4.34, respectively.
In the case of `Cc1[nH]c(C(=O)N/N=C2\C(=O)Nc3ccc(Br)cc32)c(C)c1C(=O)N/N=C1\C(=O)Nc2ccc(Br)cc21`, the values for the negative logarithm of the IC50 (pIC50) in assay [1], in assay [2] and in [3] were 4.44, 4.49 and 4.43, respectively.
For the compound `O=C1Nc2ccc(F)cc2/C1=N/NC(=O)c1cncc(C(=O)N/N=C2\C(=O)Nc3ccc(F)cc32)c1`, the negative-log IC50 (pIC50) in [1] is 4.42; in [2], 4.12; in [3], 4.61.
Taken in the same sequence, the figures for `O=C(N/N=C1\C(=O)Nc2ccc([N+](=O)[O-])cc21)C(=O)N/N=C1\C(=O)Nc2ccc([N+](=O)[O-])cc21` were 4.04, 4.59 and 4.25.
Regarding `COc1ccc2c(c1)/C(=N/NC(=O)c1c(C)c(C(=O)N/N=C3\C(=O)Nc4ccc(OC)cc43)n(C)c1C)C(=O)N2`, the “fold change (FC)” value in assay [8] was found to be 1.83; in [10] it was 6.7; in assay [14], 5. The Activity worked out at 18.5% in assay [9]; 25% in [11]; 0.36% in [12]; 0.18% in assay [13]; 74.5% in assay [15]. Also, the negative-log IC50 (pIC50) in assay [1] was 5.74; in [2] it was 5.16; in assay [3] it was 5.48.
Take `O=C(N/N=C1\C(=O)Nc2ccc(Br)cc21)C(=O)N/N=C1\C(=O)Nc2ccc(Br)cc21`: the pIC50 in [1] is 4.04; in assay [2] it was 4.11; in assay [3], 4.01.
For `Cc1[nH]c(C(=O)N/N=C2\C(=O)Nc3ccc(F)cc32)c(C)c1C(=O)N/N=C1\C(=O)Nc2ccc(F)cc21` the same measures were 4.12, 4.11 and 4.11.
`Cc1ccc2c(c1)/C(=N/NC(=O)c1c(C)c(C(=O)N/N=C3\C(=O)Nc4ccc(C)cc43)n(C)c1C)C(=O)N2`: the pIC50 in assay [1] was 4.52; in [2], 4.66; in assay [3] it was 4.41.
Consider `O=C1Nc2ccccc2/C1=N/NC(=O)c1cncc(C(=O)N/N=C2\C(=O)Nc3ccccc32)c1`, for which the results for the negative logarithm of the IC50 (pIC50) in [1], in assay [2] and in [3] were 4.41, 4.14 and 4.41, respectively.
With `COc1ccc(-c2nc(N/N=C3\C(=O)Nc4ccc(Cl)cc43)c3ccccc3n2)cc1OC`, in assay [16], the pIC50 is 5.68.
For `O=C1Nc2ccc(Br)cc2/C1=N/NC(=O)c1cncc(C(=O)N/N=C2\C(=O)Nc3ccc(Br)cc32)c1`, the figures for the pIC50 in [1], in assay [2] and in [3] were 4.46, 4.52 and 4.62, respectively.
For `COc1cccc2c1C(=O)c1c(O)c3c(c(O)c1C2=O)C[C@@](O)(C(=O)CO)C[C@@H]3O[C@H]1C[C@H](N)[C@H](O)[C@H](C)O1` [DOXORUBICIN], the pIC50 is 5.45 in assay [2] and 5.43 in [3].
Take `O=C1/C(=C2\Nc3ccccc3C2=O)Nc2ccccc21` [INDIGO]: the negative-log IC50 (pIC50) in assay [17] is 6.00.
